Bioassay records: PubChem BioAssay, The Scripps Research Institute Molecular Screening Center
Shown are actives, neighbours in structure and some others; about 2.9% of the full set was active somewhere.
HTRA1 inh – HTRA1 serine protease inhibitors, primary screen, biochemical, fluorescence polarization, HTS. recombinant HTRA1, FP-rhodamine activity-based probe. Q92743. 0.5% of 340,000 active. inhibition, % at 5.96 µM; in the data active = inhibition above about 36%;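 note: 0% = enzyme with DMSO and 100% = wells lacking enzyme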
PAD4 FP inh – human PAD4 inhibitors, primary screen, biochemical, fluorescence polarization, 1536-well format | 0.41% of 330,000 active | recombinant PAD4, RCA probe fluorescence polarization | inhibition, % at 6.36 µM;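 active = percent inhibition above a cutoff equal to the mean of all tested compounds plus 3 SD, cut at about 15% in these data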;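 note: 0% = PAD4 with RCA probe and DMSO and 100% = probe without PAD4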
TCR CD3 inh – inhibitors of human TCR-CD3 interaction, primary screen, biochemical, fluorescence, TAMRA-labeled TCR probe; T-cell receptor (TCR); inhibition, % at 9.4 µM; 0.37% of 360,000 active; AID 651800, 2012;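 note: recombinant mutant TCR 2C K166C tagged with TAMRA read by polarization; 0% = receptor in buffer alone and 100% = receptor with positive control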
PRMT1 inh – PRMT1 methyltransferase inhibitors, primary screen, biochemical, fluorescence polarization; Protein arginine N-methyltransferase 1 (Homo sapiens), Q99873; recombinant PRMT1, activity-based probe fluorescence polarization; inhibition, % at 2.79 µM; 1.3% of 370,000 active;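 active = inhibition above about 21% made by adding two undisclosed values, limit read from the data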
Target sequence (Q99873 whole entry, looked up): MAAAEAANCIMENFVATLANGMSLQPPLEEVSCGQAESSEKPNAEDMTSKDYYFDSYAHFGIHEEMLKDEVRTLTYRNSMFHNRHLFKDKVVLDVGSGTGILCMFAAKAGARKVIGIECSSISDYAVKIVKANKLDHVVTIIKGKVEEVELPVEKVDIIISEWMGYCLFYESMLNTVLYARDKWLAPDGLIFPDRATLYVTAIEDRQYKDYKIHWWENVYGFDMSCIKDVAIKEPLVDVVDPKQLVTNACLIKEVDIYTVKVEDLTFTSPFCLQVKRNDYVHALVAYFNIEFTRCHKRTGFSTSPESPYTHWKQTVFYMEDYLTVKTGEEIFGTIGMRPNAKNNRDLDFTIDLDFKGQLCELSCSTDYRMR
SIAE inh – human SIAE inhibitors, primary screen, biochemical, fluorescence polarization, FP-Rh probe, 1536-well HTS. AID 1053197, 2014. SIAE FP-Rh probe binding. inhibition, % at 9.66 µM. 0.69% of 370,000 active. Sialate O-acetylesterase (Homo sapiens), Q9HAT2;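 active = inhibition above a cutoff: mean of compounds within the control limits plus 3 SD of those, cut at about 17% in these data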;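 note: 0% = plate median of compound wells and 100% = probe without SIAE protein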
mABHD4 FP – ABHD4 inhibitors, primary screen, biochemical, fluorescence polarization, mouse; (Lyso)-N-acylphosphatidylethanolamine lipase (Mus musculus), Q8VD66; purified mABHD4, FP-Rh probe fluorescence polarization; inhibition, % at 8.92 µM; 0.54% of 370,000 active;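 active = inhibition exceeding the mean over every tested compound plus 3 SD, cut at about 30% in these data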;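 note: 0% = plate median of compound wells and 100% = S159A mutant with DMSO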
Target sequence (Q8VD66 whole entry, looked up): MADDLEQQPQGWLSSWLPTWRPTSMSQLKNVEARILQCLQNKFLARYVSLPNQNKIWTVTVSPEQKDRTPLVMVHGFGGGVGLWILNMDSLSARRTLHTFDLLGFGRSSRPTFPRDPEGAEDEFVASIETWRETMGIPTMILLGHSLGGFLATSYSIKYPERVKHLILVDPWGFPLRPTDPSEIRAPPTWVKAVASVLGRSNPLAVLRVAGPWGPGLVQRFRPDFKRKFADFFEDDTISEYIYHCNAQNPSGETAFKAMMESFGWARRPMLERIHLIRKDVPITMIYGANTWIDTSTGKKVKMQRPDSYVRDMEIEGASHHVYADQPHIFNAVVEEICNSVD
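Test system: mABHD4 protein; Read-out basis: % inhibition; Incubation: 45 min + 60 min at 25 °C; Repeats: single replicate; Technique: fluorescence polarization with parallel and perpendicular emission, 525/598 nm; Compound: 8.92 µM, single dose; Benchmarks: full inhibition S159A mutant plus DMSO, zero as sample-well median.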
HTRA1 inh conf – HTRA1 protease inhibitors, retest, confirmation, biochemical, fluorescence polarization; shares compounds with HTRA1 inh; recombinant HTRA1, FP-rhodamine activity-based probe; inhibition, % at 5.96 µM; 66% of 1,600 active; AID 540248, 2011;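 active = mean inhibition over three repeats above a set limit taken from the earlier primary screen, cut at about 37% in these data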;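 note: 0% = HTRA1 with DMSO and 100% = wells lacking HTRA1; inhibitors block probe binding so polarization drops and inhibition rises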
BSA probe FL – compounds interfering with TAMRA-BSA probe, counter-screen for TCR-CD3 interaction inhibitor project, biochemical, fluorescence, TAMRA-labeled BSA; TAMRA-labeled BSA probe fluorescence counterscreen; shares compounds with TCR CD3 inh; inhibition, % at 9.4 µM; 10% of 1,200 active; in the data active = inhibition above about 23%;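 note: 0% = buffer low control and 100% = reference high control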
TCR-CD3 inh conf – TCR-CD3 interaction inhibitors, retest, confirmation, biochemical, fluorescence, TAMRA-labeled TCR probe; TAMRA-labeled TCR probe fluorescence binding assay; shares compounds with TCR CD3 inh; 48% of 1,200 active; inhibition, % at 9.4 µM
PRMT1 confirm – PRMT1 methyltransferase inhibitors, confirmation, biochemical, fluorescence polarization, triplicate; shares compounds with PRMT1 inh; recombinant His-PRMT1, activity-based probe fluorescence polarization; inhibition, % at 2.79 µM; 42% of 3,300 active; AID 687036, 2013;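 active = mean inhibition across replicates above the hit cutoff derived for the earlier primary screen, cut at about 22% in these data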
mABHD4 conf – ABHD4 inhibitors, retest, confirmation, biochemical, fluorescence polarization, mouse; shares compounds with mABHD4 FP; purified mABHD4, FP-Rh probe fluorescence polarization; inhibition, % at 8.92 µM; 55% of 1,800 active; AID 720658, 2013;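 active = mean inhibition across replicates above the hit cutoff set in the primary screen, cut at about 30% in these data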;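 note: 0% = wild-type ABHD4 with DMSO and 100% = catalytically dead S159A mutant with DMSO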
* = called active by the depositor; nt = no result shown; ! = not active in a repeat. Cut-off read from the data, not from the text of the source, unless noted: active = inhibition above about 19%; inactive = the rest.

SMILES	HTRA1 inh	PAD4 FP inh	TCR CD3 inh	PRMT1 inh	SIAE inh	mABHD4 FP	HTRA1 inh conf	mABHD4 conf	others
Oc1ccc(/C=N/N(Cc2ccccc2)c2ccccc2)c(O)c1O	67.8*	nt	10.1	7.7	15.3	34.5*	55.2*	45.7*
COc1ccc(C2SCCN2C(=S)Nc2cccc(C(F)(F)F)c2)cc1 (stereo not given)	1.6	0.4	-9.4	7.7	12.4	-6.6	nt	nt
O=C(c1ccc(Cl)cc1)N1CCC(Oc2cccnc2)CC1	nt	nt	nt	-3.5	10.0	4.3	nt	nt
O=C(OC12CCCN(C1)/C(=C/c1ccc(Cl)cc1)C2)c1cccc(F)c1 (stereo not given)	nt	nt	nt	2.1	-3.8	-3.1	nt	nt
CCNc1ccccc(C(=O)/C=C/c2ccc3c(c2)OCO3)c1=O	36.3*	-4.8	6.6	26.4*	16.4	41.5*	19.0	22.2
O=C(NCc1ccccc1)c1ccc2nc(-c3ccco3)c(-c3ccco3)nc2c1	62.9*	-12.8	21.8*	44.5*	34.5*	54.1*	21.6	37.9*	BSA probe FL=-10.0;TCR-CD3 inh conf=24.5*
CCOC(=O)C1=NOC(C(=O)NCc2ccccc2)(C(=O)c2ccc(OC)cc2)C1 (stereo not given)	nt	nt	nt	-0.9	-1.3	-9.1	nt	nt
Cc1[nH]c2ccccc2c1/C=N/Nc1ccccc1[N+](=O)[O-]	67.7*	0.8	-3.7	8.0	15.8	59.1*	74.4*	73.4*
Cc1cc(SCC(=O)N/N=C/c2ccc(O)c(O)c2)nc2ccccc12	78.5*	-0.7	25.7*	4.1	3.2	34.6*	74.0*	31.5*	BSA probe FL=-9.8;TCR-CD3 inh conf=39.0*
C=CCn1c(SCC(=O)C(C)(C)C)nnc1-c1ccc(Cl)cc1	nt	nt	nt	2.4	-0.1	2.4	nt	nt
O=C(Nc1c(-c2ccccc2)nc2ncccn12)C1CC1	nt	nt	nt	2.1	0.4	0.5	nt	nt
O=C(NN1C(=O)/C(=C/C=C/c2ccco2)SC1=S)c1ccccc1O	39.6*	-26.6	-0.2	41.9*	9.7	30.8*	19.2	-26.2	PRMT1 confirm=32.1*
COc1c(O)cc2oc(-c3ccc(O)cc3)cc(=O)c2c1O	-2.4	-1.4	4.4	0.6	3.1	10.7	nt	nt
COc1cc(Sc2ccc(C)cc2)c(OC)cc1N	45.8*	-19.0	-6.8	35.2*	0.2	33.9*	43.7*	41.1*
C[C@@H](NC(=O)/C(C#N)=C/c1ccc(O)c(O)c1)c1ccccc1	68.3*	-1.9	3.1	14.6	10.5	53.8*	91.2*	27.5
O=C(O)COc1ccccc1C(Nc1ccccn1)c1cc(Cl)c2cccnc2c1O (stereo not given)	73.8*	-0.2	5.0	8.2	12.4	32.8*	83.7*	24.0
Cc1ccc(NC2=C(NC(=O)c3ccccc3)C(=O)c3ccccc3C2=O)cc1Cl	44.3*	2.8	0.8	11.4	6.6	30.4*	42.3*	50.3*
Cc1ccccc1N=Cc1ccc[nH]1	1.4	nt	-10.2	-2.9	0.4	-4.5	nt	nt
Cc1ccccc1NC(=O)COC(=O)CN1C(=O)NC(C)(C)C1=O	2.1	0.3	5.4	-2.5	-1.4	-8.0	nt	nt
O=C(Cn1cnc2ccccc2c1=O)N1CCCCC1	nt	nt	nt	-7.9	-0.4	4.5	nt	nt
Cc1ccc2c(c1)c1ccc3c(c1n2C)C(=O)C=CC3=O	40.1*	nt	0.5	11.5	-8.6	67.8*	61.6*	84.8*
COC(=O)c1ccccc1NCc1cc(=O)oc2cc(O)c(O)cc12	65.1*	9.2	15.1	6.2	4.7	39.7*	46.3*	31.3*
Oc1c(I)cc(I)c2cccnc12	72.1*	0.8	6.0	5.7	34.4*	32.7*	65.7*	28.6
Cc1cccc(C)c1N=Nc1c(C)cc(O)cc1C	47.0*	3.4	3.0	-1.2	10.7	32.4*	50.5*	38.5*
CCCCN1CC(COCc2ccccc2)Oc2cccc(Oc3ccc(SC)c(C)c3)c2S1(=O)=O (stereo not given)	nt	nt	4.7	1.2	0.8	0.6	nt	nt
SMILES	HTRA1 inh	PAD4 FP inh	TCR CD3 inh	PRMT1 inh	SIAE inh	mABHD4 FP	HTRA1 inh conf	mABHD4 conf	others
CC1=NN(c2ccc(C)cc2)C(=O)/C1=C/c1ccc(-c2cc([N+](=O)[O-])ccc2O)o1	46.4*	nt	-3.9	3.6	13.2	31.0*	52.9*	53.4*
O=C(O)CN1C(=O)/C(=C\c2ccccc2OCc2ccccc2)SC1=S	-25.6	nt	-0.9	11.4	-6.2	-20.5	nt	nt
O=C1OC(c2ccc3ccccc3c2O)(c2ccc3ccccc3c2O)c2ccccc21	36.2*	nt	0.7	20.1	11.9	43.8*	44.0*	48.0*
CCCCc1c(-c2ccccc2OC)ncn1Cc1ccc(C)cc1	nt	nt	4.1	-3.5	12.5	6.6	nt	nt
CC1CCCCC1NC(=O)COC(=O)c1c2c(nc3ccccc13)/C(=C/c1ccco1)CC2 (stereo not given)	80.7*	-1.1	9.9	15.9	17.0	38.2*	22.8	20.3
Cc1coc2c1C(=O)C(=O)c1c-2ccc2c1CCCC2(C)C	67.2*	-0.9	122.7*	17.0	13.1	49.5*	66.3*	57.8*	BSA probe FL=-1.4;TCR-CD3 inh conf=0.7
COc1ccc(Nc2c([N+](=O)[O-])ccc3c2=NC2(CCCCC2)N=3)cc1	54.7*	-5.1	-5.3	-0.7	4.8	30.5*	51.9*	40.3*
O=S(=O)(Nc1ccc(Cl)cn1)c1ccc(Cl)cc1	3.2	-2.8	-1.6	1.0	-5.1	-9.8	nt	nt
